Structures are written as SMILES. “Also recorded” adds a separate entry of the source. Like-named read-outs stand apart in the source and are kept apart here.

This is an account of results in paper PMC3535304 (Bioorganic & medicinal chemistry, 2012).

Assay [1] has as its system MCF-7 cells. As to the kind of experiment: In vitro antiproliferative assay. It is filed as cell-based, human. The following applies: 3e vs 2e, 3b vs 2b.
The subject of the next assay is LoVo^Doxo cells. The following applies: IC50 LoVo^Doxo / IC50 LoVo; ref [8]; cited from earlier work.
The test system of a further assay is LoVo cells. The note with it: read-out: IC50 (cell growth inhibition), ref [8]; cited from earlier work.
In a further assay the test system is caspase-8. As to the kind of experiment: Western blot analysis in HeLa cells. The class given is cell-based, human. The following applies: 24 or 48 h. The gist of the method:
(§1)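 HeLa cells were exposed to test compound for 24 or 48 h, washed in cold PBS, and lysed on ice for 30 min. Cleared lysate (20 μg protein, BCA) was run on 7.5–15% SDS-PAGE and moved to PVDF. Primary antibodies (2 h, room temperature) were procaspase-2, cleaved caspase-8, cleaved caspase-3, PARP and cyclin B1, followed by peroxidase secondary and ECL. Membranes were reprobed for β-actin.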

The test system of assay [2] is Jurkat cells. Kind of assay: Flow cytometric analysis of cell cycle distribution. The class given is cell-based, human. The note with it: 24 h. The gist of the method:
(§2)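 Exponentially growing cells (5 × 10⁵) were treated 24 h with test compound at 31–500 nM. They were then fixed in ice-cold 70% ethanol and treated with lysis buffer containing RNase A and 0.1% Triton X-100. DNA was stained with propidium iodide and content measured by flow cytometry, with cycle phases taken from DNA histograms. Mean ± SEM of three independent experiments.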

In assay [3] the test system is HeLa cells. Described as above. The class given is cell-based, human. The note with it: 24 h, range tested 31 to 500 nM. In a few lines:
as §2

A further assay has as its system caspase-2. As to the kind of experiment: Western blot analysis in HeLa cells. It is filed as cell-based, human. The following applies: 24 or 48 h. In a few lines: as §1
Assay [4] concerns HeLa cells. Kind of assay: Annexin-V/PI apoptosis assay. It is filed as cell-based, human. The following applies: 250 or 500 nM, 24 or 48 h. In a few lines: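 HeLa cells exposed to test compound for 24 or 48 h, then labelled with annexin-V-FITC (kit protocol) and propidium iodide together. Red (PI) and green (FITC) fluorescence read by flow cytometry. Maximum DMSO 0.25%. Mean ± SEM of three independent experiments.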

Assay [5] deals with mitochondrial polarization and ROS production. As to the kind of experiment: Mitochondrial functions. It is filed as cell-based. The note with it: data not shown.
The test system of another assay is caspase-3. Kind of assay: Western blot analysis in HeLa cells. It is filed as cell-based, human. The note with it: 24 and 48 h. In a few lines:
as §1

In a further assay the test system is caspase-9. Kind of assay: Western blot analysis in HeLa cells. The class given is cell-based, human. The following applies: data not shown.
Assay [6] concerns HeLa cells. The note with it: read-out: IC50 (cell growth inhibition), mean ± SE, ref [12]; cited from earlier work.
For a further assay, the system named is HL-60 cells. The following applies: read-out: IC50 (cell growth inhibition); HL-60, mean ± SE; ref [12]; cited from earlier work.
The test system of assay [7] is MCF-7 cells. The note with it: read-out: IC50 (cell growth inhibition); MCF-7, mean ± SE; ref [12]; cited from earlier work.
Assay [8] has as its system HT-29 cells. The following applies: read-out: IC50 (cell growth inhibition); HT-29, mean ± SE; ref [12]; cited from earlier work.
The next assay concerns A549 cells. The following applies: read-out: IC50 (cell growth inhibition), cited from earlier work.
Assay [9] has as its system Jurkat cells. The note with it: read-out: IC50 (cell growth inhibition), mean ± SE, ref [12]; cited from earlier work.
In another assay the target is bovine brain tubulin (Bos taurus, UniProt P81947+Q6B856). Kind of assay: Inhibition of tubulin polymerization. It is filed as biochemical. The following applies: read-out: Tubulin assembly IC50; tubulin at 10 μM, 20 min incubation.
Assay [10] concerns Jurkat cells. Kind of assay: In vitro antiproliferative assay. It is filed as cell-based. The note with it: Homo sapiens, 72 h, read-out: IC50 (cell growth inhibition). The gist of the method:
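Jurkat cells were grown in RPMI-1640 with 10% FBS, penicillin G (115 units/mL) and streptomycin (115 μg/mL). Cells were seeded at 8 × 10³ per well and held 18 h at 37 °C in 5% CO₂. Medium was then replaced with fresh medium containing the test compound (DMSO ≤0.25% final) at various concentrations for 72 h. Viability was read by MTT.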

Assay [11] concerns six human cancer cell lines (HeLa, A549, HL-60, Jurkat, MCF-7, HT-29). Kind of assay: Antiproliferative activity across the panel of six human cancer cell lines. It is filed as cell-based. The following applies: read-out: IC50 values against the six cell lines (range). In a few lines:
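Jurkat and HL-60 cells were grown in RPMI-1640; MCF-7, A549, HeLa and HT-29 in DMEM; all media had 10% FBS plus penicillin/streptomycin. Cells were seeded at 8 × 10³/well, held 18 h at 37 °C in 5% CO₂, then given fresh medium with test compound (DMSO stocks, ≤0.25% final) for 72 h. Viability was read by MTT. […] Mean ± SE, ≥3 experiments.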

The subject of assay [12] is HT-29 cells. As to the kind of experiment: In vitro antiproliferative assay. It is filed as cell-based, human. The note with it: 3d vs 2d, 3e vs 2e.
A further assay concerns cyclin B. Kind of assay: Western blot analysis in HeLa cells. It is filed as cell-based, human. The note with it: 48 h. The gist of the method:
as §1

For a further assay, the system named is A549-T12 cells. The following applies: ref [8], cited from earlier work.
The next assay deals with CEM^Vbl100 cells. As to the kind of experiment: Cell growth inhibition, drug resistant cell line. It is filed as cell-based. The note with it: Homo sapiens, CEM/VBL100, read-out: IC50 (cell growth inhibition). The gist of the method: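 Growth inhibition was read by MTT after 72 h exposure to a range of test-compound concentrations at 37 °C in 5% CO₂. DMSO was ≤0.25% final.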

In the next assay the test system is CEM cells. Kind of assay: Cell growth inhibition, parental line of drug resistant pair. The class given is cell-based. The following applies: Homo sapiens, CCRF-CEM, read-out: IC50 (cell growth inhibition).

Chain of bovine brain tubulin (Q6B856 whole entry): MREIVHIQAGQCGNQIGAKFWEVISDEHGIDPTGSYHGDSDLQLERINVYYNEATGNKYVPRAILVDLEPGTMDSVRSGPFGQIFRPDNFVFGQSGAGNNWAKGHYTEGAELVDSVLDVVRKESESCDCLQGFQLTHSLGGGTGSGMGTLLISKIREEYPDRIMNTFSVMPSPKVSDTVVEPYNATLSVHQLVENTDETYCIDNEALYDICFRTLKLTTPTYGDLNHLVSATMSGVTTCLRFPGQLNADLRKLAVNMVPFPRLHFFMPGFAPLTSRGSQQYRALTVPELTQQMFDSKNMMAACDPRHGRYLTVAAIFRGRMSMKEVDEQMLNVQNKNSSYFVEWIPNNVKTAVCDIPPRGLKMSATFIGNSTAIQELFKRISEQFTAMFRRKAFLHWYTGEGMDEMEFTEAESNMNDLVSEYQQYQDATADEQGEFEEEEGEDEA
Chain of bovine brain tubulin (P81947 whole entry): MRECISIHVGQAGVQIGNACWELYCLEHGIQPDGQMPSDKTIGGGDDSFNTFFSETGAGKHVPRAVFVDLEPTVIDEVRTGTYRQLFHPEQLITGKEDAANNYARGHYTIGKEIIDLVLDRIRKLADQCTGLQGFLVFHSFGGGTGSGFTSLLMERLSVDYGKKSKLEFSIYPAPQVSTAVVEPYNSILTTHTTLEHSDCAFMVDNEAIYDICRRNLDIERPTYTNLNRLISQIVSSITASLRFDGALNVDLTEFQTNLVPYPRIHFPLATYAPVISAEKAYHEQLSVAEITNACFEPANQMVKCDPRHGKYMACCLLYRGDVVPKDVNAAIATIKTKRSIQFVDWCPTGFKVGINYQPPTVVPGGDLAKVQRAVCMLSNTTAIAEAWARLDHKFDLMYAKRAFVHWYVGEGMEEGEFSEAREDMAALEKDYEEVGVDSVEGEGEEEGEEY

As for `CNc1nc(-c2cc(OC)c(OC)c(OC)c2)c(-c2ccc(C)cc2)s1` [3b, 4-(3,4,5-Trimethoxyphenyl)-N-methyl-5-p-tolylthiazol-2-amine], in the assay with MCF-7 cells [1], the “fold more potent than 2-amino counterpart” value is roughly 28 fold.

Regarding `COc1cccc2c1C(=O)c1c(O)c3c(c(O)c1C2=O)C[C@@](O)(C(=O)CO)C[C@@H]3O[C@H]1C[C@H](N)[C@H](O)[C@H](C)O1` [Doxorubicin], the Resistance ratio in the assay with LoVo^Doxo cells was 109.6. Also, in the assay with LoVo cells, the IC50 is 120 ± 30 nM.

`COc1cc(-c2nc(C)sc2-c2ccc3ccccc3c2)cc(OC)c1OC` [3k, 4-(3,4,5-Trimethoxyphenyl)-2-methyl-5-(naphthalen-2-yl)thiazole]: the “caspase-8 activation (appearance of cleavage product)” value in the assay on caspase-8 is “clear caspase-8 and caspase-2 activation”. For the same molecule, in the assay on Jurkat cells [2], the “concentration at which G2/M accumulation was first observed” value (“concentration” for short) is 125 nM. Besides, in the assay on HeLa cells [3], the “concentration” value was found to be 125 nM. In the assay on caspase-2, the “caspase-2 activation (disappearance of uncleaved protein)” value is “clear caspase-8 and caspase-2 activation”. In the assay on HeLa cells [4], the “induction of apoptotic (annexin-V positive) cells” value was “significant induction of apoptotic cells”. Besides, the “effect on mitochondrial polarization and ROS production” value in assay [5] is recorded as “only slightly affected”. In addition, in the assay with caspase-3, the caspase-3 activation entry is “clear activation of caspase-3” and the “cleavage of caspase-3 substrate PARP” value is given as “cleavage of the caspase-3 substrate PARP”. For the same molecule, the caspase-9 activation result in the assay on caspase-9 is on record as “did not induce activation of caspase-9”.

Turning to `COc1cc(-c2nc(N)sc2-c2ccc3ccccc3c2)cc(OC)c1OC` [2a], the IC50 with HeLa cells [6] is 1.6 ± 0.6 nM; with HL-60 cells it was 2.7 ± 0.3 nM; with MCF-7 cells [7] it was 51.2 ± 9.2 nM; with HT-29 cells [8] it was 23.9 ± 3.9 nM; in the assay with A549 cells (A549, mean ± SE, ref [12]), 3.8 ± 0.6 nM; in the assay with Jurkat cells [9] it was 3.3 ± 0.9 nM. Moreover, the IC50 at bovine brain tubulin was 740 ± 10 nM.

On to `COc1ccc(/C=C\c2cc(OC)c(OC)c(OC)c2)cc1O` [CA-4, Combretastatin A-4], for which the IC50 with Jurkat cells [10] turned out to be 5 ± 0.6 nM.

Regarding `COc1ccc(-c2sc(N)nc2-c2cc(OC)c(OC)c(OC)c2)cc1` [2d], the IC50 in the assay with HeLa cells [6] was 2.3 ± 0.2 nM; in the assay on HL-60 cells, 3.2 ± 1.2 nM; in the assay on MCF-7 cells [7], 60.9 ± 8.4 nM; in the assay with HT-29 cells [8], 11.7 ± 3.9 nM; in the assay with A549 cells (A549, mean ± SE, ref [12]), 20.2 ± 1.7 nM; with Jurkat cells [9], 2.1 ± 0.4 nM. Moreover, at bovine brain tubulin, the IC50 worked out at 1100 ± 70 nM.

In the case of `CCOc1ccc(-c2sc(NC)nc2-c2cc(OC)c(OC)c(OC)c2)cc1` [3e, 5-(4-Ethoxyphenyl)-4-(3,4,5-trimethoxyphenyl)-N-methylthiazol-2-amine], in the assay on caspase-8, the “caspase-8 activation (appearance of cleavage product)” value was “clear caspase-8 and caspase-2 activation”. For the same molecule, in assay [11], the IC50 was 1.7 to 38 nM. Also, the “concentration” value with HeLa cells [3] amounted to 31 nM. In addition, in the assay on HT-29 cells [12], the “fold more potent than 2-amino counterpart” value was 10 fold. Moreover, the “caspase-2 activation (disappearance of uncleaved protein)” value with caspase-2 is “clear caspase-8 and caspase-2 activation”. Besides, the “induction of apoptotic (annexin-V positive) cells” value in the assay with HeLa cells [4] is “Analogous behaviour but with a stronger effect”. The “cyclin B expression” value with cyclin B is on record as “slight decrease”. Also, the “effect on mitochondrial polarization and ROS production” value in assay [5] is listed as “did not cause mitochondrial depolarization; also recorded: only slightly affected”. In addition, in the assay on caspase-3, the caspase-3 activation entry is on record as “clear activation of caspase-3” and the “cleavage of caspase-3 substrate PARP” value is “cleavage of the caspase-3 substrate PARP”. For the same molecule, the caspase-9 activation entry with caspase-9 is reported as “did not induce activation of caspase-9”.

For `CCOc1ccc(-c2sc(N)nc2-c2cc(OC)c(OC)c(OC)c2)cc1` [2e], the IC50 in the assay on HeLa cells [6] is 0.03 ± 0.005 nM; with HL-60 cells, 0.9 ± 0.3 nM; in the assay on MCF-7 cells [7], 44 ± 6.3 nM; with HT-29 cells [8] it was 38.2 ± 11.4 nM; with A549 cells (A549, mean ± SE, ref [12]) it was 0.09 ± 0.01 nM; with Jurkat cells [9] it was 0.14 ± 0.05 nM. Also, the IC50 at bovine brain tubulin came to 610 ± 50 nM.

Turning to `CC(=O)O[C@H]1C(=O)[C@@]2(C)[C@H]([C@H](OC(=O)c3ccccc3)[C@]3(O)C[C@H](OC(=O)[C@H](O)[C@@H](NC(=O)c4ccccc4)c4ccccc4)C(C)=C1C3(C)C)[C@]1(OC(C)=O)CO[C@@H]1C[C@@H]2O` [Taxol], in the assay with A549-T12 cells (IC50 A549-T12 / IC50 A549), the Resistance ratio is 10.4. In addition, the IC50 was 75.2 ± 12.5 nM in the assay with A549-T12 cells (read-out: IC50 (cell growth inhibition), A549-T12) and 7.2 ± 0.1 nM with A549 cells (A549, ref [8]).

Regarding `COc1cc(-c2nc(N)sc2-c2ccc(C(F)(F)F)cc2)cc(OC)c1OC` [2c], the IC50 is 3.2 ± 0.4 nM in the assay on HeLa cells [6]; 5.1 ± 1.1 nM in the assay on HL-60 cells; 0.4 ± 0.1 nM in the assay with MCF-7 cells [7]; 221 ± 50.2 nM with HT-29 cells [8]; 357 ± 65 nM in the assay with A549 cells (A549, mean ± SE, ref [12]); 8.5 ± 1.2 nM in the assay with Jurkat cells [9].

For the molecule `CNc1nc(-c2cc(OC)c(OC)c(OC)c2)c(-c2ccc(OC)cc2)s1` [3d, 4-(3,4,5-Trimethoxyphenyl)-5-(4-methoxyphenyl)-N-methylthiazol-2-amine], the “fold more potent than 2-amino counterpart” value with HT-29 cells [12] stood at 2 fold.

As to `COc1cc(-c2nc(N)sc2-c2ccc(C)cc2)cc(OC)c1OC` [2b], the IC50 in the assay on HeLa cells [6] was 0.73 ± 0.2 nM; in the assay on HL-60 cells it was 3.9 ± 1.1 nM; in the assay on MCF-7 cells [7], 280 ± 69.8 nM; in the assay on HT-29 cells [8], 12.4 ± 5.1 nM; with A549 cells (A549, mean ± SE, ref [12]), 42.8 ± 5.7 nM; in the assay with Jurkat cells [9], 3.9 ± 0.6 nM. Besides, the IC50 at bovine brain tubulin was 440 ± 10 nM.

With `CC[C@]1(O)C[C@@H]2CN(CCc3c([nH]c4ccccc34)[C@@](C(=O)OC)(c3cc4c(cc3OC)N(C)[C@H]3[C@@](O)(C(=O)OC)[C@H](OC(C)=O)[C@]5(CC)C=CCN6CC[C@]43[C@@H]65)C2)C1` [Vinblastine], the IC50 came out at 205 ± 46 nM in the assay on CEM^Vbl100 cells and 0.8 ± 0.1 nM in the assay on CEM cells.
